Assay results published in ChEMBL document CHEMBL4002637, “Synthesis, characterization, in vitro SAR and in vivo evaluation of N,N'bisnaphthylmethyl 2-alkyl substituted imidazolium salts against NSCLC” (Bioorg Med Chem Lett, 2017).
Activity calls are given as the source filed them. No cut-off for these calls is given here.

Tests used:
NCI-H322M [1] = assay: Growth inhibition of human NCI-H322M cells assessed as cell growth at 10 uM after 24 hrs by SRB assay relative to control; type: functional; conditions: read-out: Activity
Outline: (§1)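 NCI DTP one-dose screen: cells plated at density set by doubling rate, incubated overnight, then exposed to compound at 10 μM for 24 hours. Growth percentage from protein density at end versus start of experiment, relative to initial cell number.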

Bos taurus [2] = organism: Bos taurus; assay: Inhibition of ethidium bromide binding to calf thymus DNA assessed as at 13.3 uM using 1% DMSO/water compound formulation by spectrofluorometric method
NCI-H1975 = assay: Antiproliferative activity against human NCI-H1975 cells using 1% DMSO/water compound formulation after 72 hrs by MTT assay; type: functional, cell-based; conditions: NCI-H1975, 72 h
Outline: (§2)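 MTT anti-proliferation on NSCLC lines. Compounds dissolved in DMSO, diluted with water to 1% DMSO, then into growth medium (max 0.032% DMSO on cells); or dissolved in 10% (w/v) 2-HPβCD in water, then diluted (max 0.008% w/w 2-HPβCD in wells; vehicle controls at 0.008%). IC50 = concentration giving 50% loss of viability versus control cells. Cisplatin dissolved in water with stirring.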

HOP-62 [3] = assay: Growth inhibition of human HOP62 cells after 24 hrs by SRB assay; type: functional; conditions: HOP-62, 24 h
NCI-H23 = assay: Growth inhibition of human NCI-H23 cells assessed as cell growth at 10 uM after 24 hrs by SRB assay relative to control; type: functional; conditions: NCI-H23, 24 h, read-out: Activity; outline: as §1
NCI-H460 [4] = assay: Antiproliferative activity against human NCI-H460 cells using 10% 2-HPbetaCD compound formulation after 72 hrs by MTT assay; type: functional, cell-based; conditions: NCI-H460, 72 h; outline: as §2
NCI-H322M [5] = assay: Growth inhibition of human NCI-H322M cells after 24 hrs by SRB assay; type: functional
NCI-H460 [6] = assay: Disruption of mitochondrial membrane potential in human NCI-H460 cells at 20 uM up to 30 mins using […] by JC1/DAPI staining based confocal microscopic method; type: functional, cell-based
A549 = assay: Antiproliferative activity against human A549 cells using 1% DMSO/water compound formulation after 72 hrs by MTT assay; type: functional, cell-based; conditions: A549, 72 h; outline: as §2
HCC827 [7] = assay: Antiproliferative activity against human HCC827 cells using 10% 2-HPbetaCD compound formulation after 72 hrs by MTT assay; type: functional, cell-based; conditions: HCC827, 72 h; outline: as §2
HOP-62 [8] = assay: Growth inhibition of human HOP62 cells assessed as cell growth at 10 uM after 24 hrs by SRB assay relative to control; type: functional; conditions: HOP-62, 24 h, read-out: Activity; outline: as §1
EKVX = assay: Growth inhibition of human EKVX cells assessed as cell growth at 10 uM after 24 hrs by SRB assay relative to control; type: functional; conditions: read-out: Activity; outline: as §1
NCI-H226 = assay: Growth inhibition of human NCI-H226 cells assessed as cell growth at 10 uM after 24 hrs by SRB assay relative to control; type: functional; conditions: NCI-H226, 24 h, read-out: Activity; outline: as §1
[9] = Solubility of the compound in 10% 2-HPbetaCD/water solution; type: physicochemical; conditions: buffer
NCI-H522 = assay: Growth inhibition of human NCI-H522 cells after 24 hrs by SRB assay; type: functional; conditions: NCI-H522, 24 h
Bos taurus [10] = organism: Bos taurus; assay: Inhibition of ethidium bromide binding to calf thymus DNA assessed as at 13.3 uM using 10% 2HPbetaCD/water compound formulation by spectrofluorometric method
HOP-92 = assay: Growth inhibition of human HOP92 cells assessed as cell growth at 10 uM after 24 hrs by SRB assay relative to control; type: functional; conditions: HOP-92, 24 h, read-out: Activity; outline: as §1
HCC827 [11] = assay: Antiproliferative activity against human HCC827 cells using 1% DMSO/water compound formulation after 72 hrs by MTT assay; type: functional, cell-based; conditions: HCC827, 72 h; outline: as §2

CCc1n(Cc2ccc3ccccc3c2)cc[n+]1Cc1ccc2ccccc2c1.[Br-]
growth at 10 µM (NCI-H322M [1]): 44.3% | inhibition (Bos taurus [2]): inactive | IC50 (NCI-H1975): 660 nM | GI50 (HOP-62 [3]): 1420 nM | LC50 (HOP-62 [3]): 9360 nM | TGI (HOP-62 [3]): 3650 nM | growth at 10 µM (NCI-H23): -14.6% | IC50 (NCI-H460 [4]): 990 nM | GI50 (NCI-H322M [5]): 2120 nM | LC50 (lethal concentration 50%) (NCI-H322M [5]): 6710 nM | TGI (NCI-H322M [5]): 6710 nM | Activity (NCI-H460 [6]): Active | IC50 (A549): 2630 nM | IC50 (HCC827 [7]): 970 nM | growth at 10 µM (HOP-62 [8]): 11.9% | growth at 10 µM (EKVX): 11.9% | growth at 10 µM (NCI-H226): 6.75% | solubility [9]: > 4400 µg/mL | GI50 (NCI-H522): 303 nM | TGI (NCI-H522): 1440 nM | CC50 (NCI-H522; read-out: LC50 (the source's name)): 1440 nM | inhibition (Bos taurus [10]): inactive | growth at 10 µM (HOP-92): -31.4% | IC50 (HCC827 [11]): 1150 nM
